Experimental data from paper PMC2818804 (Journal of medicinal chemistry, 2010).
≈ marks a conversion by molar mass, not a printed value.

What was measured:
[1] = tested on: firefly luciferase; test: firefly luciferase counter-assay; format: biochemical
[2] = molecular target: PKM2 (Homo sapiens, UniProt P14618); test: steady-state kinetics of PEP and ADP in the PK-LDH coupled assay; format: biochemical; conditions: in the presence of activator (10 μM); PEP varied
[3] = kinetic solubility analysis; format: physicochemical; conditions: aqueous medium (not further specified)
Outline: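 Solubility determined by quantitative nitrogen detection. Three separate experiments; average intra-assay %CV 4.5%.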

[4] = molecular target: hPK, M2 (pyruvate kinase, human M2 isoform, PKM2) (Homo sapiens, UniProt P14618); test: luminescent pyruvate kinase-luciferase coupled assay; format: biochemical; conditions: read-out: hPK, M2 AC50, three separate experiments
Sequence of hPK, M2 (pyruvate kinase, human M2 isoform, PKM2) (P14618 whole entry, canonical isoform): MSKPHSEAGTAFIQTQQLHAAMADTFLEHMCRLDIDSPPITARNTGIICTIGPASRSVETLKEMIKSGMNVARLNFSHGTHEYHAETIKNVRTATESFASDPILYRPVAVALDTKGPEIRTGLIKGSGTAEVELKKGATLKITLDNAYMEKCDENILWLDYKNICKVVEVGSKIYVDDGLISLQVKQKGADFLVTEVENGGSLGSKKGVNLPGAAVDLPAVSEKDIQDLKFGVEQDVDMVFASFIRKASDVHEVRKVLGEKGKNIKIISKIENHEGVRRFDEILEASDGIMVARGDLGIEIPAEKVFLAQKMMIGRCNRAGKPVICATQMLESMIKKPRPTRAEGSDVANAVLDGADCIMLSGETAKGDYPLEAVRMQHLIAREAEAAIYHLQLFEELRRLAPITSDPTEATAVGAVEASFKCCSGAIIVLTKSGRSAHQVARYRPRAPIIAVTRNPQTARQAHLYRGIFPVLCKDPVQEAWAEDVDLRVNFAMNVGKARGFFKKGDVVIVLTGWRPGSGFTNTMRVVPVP

Sequence of PKM2 (P14618 whole entry): as the sequence (P14618 whole entry, canonical isoform) above

| Compound | solubility [3] | further results |
| --- | --- | --- |
| COc1ccc(S(=O)(=O)N2CCN(S(=O)(=O)c3ccc4c(c3)OCCO4)CC2)cc1 [compound 2] | – | activation of firefly luciferase [1]: did not activate; Vmax [2]: 265 pmols/min |
| O=S(=O)(c1ccc2c(c1)OCCO2)N1CCN(S(=O)(=O)c2c(F)cccc2F)CC1 [compound 10] | < 0.5 µg/mL | – |
| O=S(=O)(c1ccc2c(c1)OCCO2)N1CCCN(S(=O)(=O)c2c(F)cccc2F)CC1 [compound 34] | 2.7 µg/mL (≈ 5.69 µM) | – |
| O=S(=O)(N[C@H]1CC[C@H](NS(=O)(=O)c2c(F)cccc2F)CC1)c1ccc2c(c1)OCCO2 [compound 40] | – | AC50 [4]: 2.11 µM |
| Nc1cccc(S(=O)(=O)N2CCN(S(=O)(=O)c3c(F)cccc3F)CC2)c1 [compound 56] | 3 µg/mL (≈ 7.19 µM) | – |
| COc1cc(F)c(S(=O)(=O)N2CCCN(S(=O)(=O)c3cccc(N)c3)CC2)c(F)c1 [compound 57] | 15.1 µg/mL (≈ 32.7 µM) | – |
